{
  "source": "ChEMBL document CHEMBL4270484",
  "about": "“Synthesis and Characterization of a Phosphate Prodrug of Isoliquiritigenin” (J Nat Prod, 2017)",
  "key": {"[1]": {"assay": "Stability of the compound in pH 7.4 phosphate buffer solution at -20 degC incubated for 16 days", "format": "physicochemical"}, "[2]": {"assay": "Solubility in pH 7.4 PBS at 3.83 mg in 400 ul solution sonicated for 5 mins followed by incubation at room temperature for 30 mins", "format": "physicochemical", "how_it_was_run": "(§1)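 Solid suspended in PBS pH 7.4 at the stated amount and volume, sonicated 5 min, held 30 min at room temperature, then diluted 1:1 stepwise until a clear solution. Solubility judged by visual inspection as partial or soluble.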"}, "[3]": {"assay": "Stability of the compound in amophous solid form at -20 degC incubated for 16 days", "format": "physicochemical"}, "[4]": {"assay": "Stability of the compound in amophous solid form at ambient temperature incubated for 16 days", "format": "physicochemical", "details": "384 h"}, "[5]": {"assay": "Stability of the compound in pH 7.4 phosphate buffer solution at 4 degC incubated for 16 days", "format": "physicochemical"}, "[6]": {"assay": "Drug metabolism in C57BL/6 mouse plasma assessed as half life for isoliquiritigenin formation by UPLC analysis", "format": "ADME, cell-free", "how_it_was_run": "(§2)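 Mouse plasma (cardiac puncture, heparin, spun 2000g 10 min 4 °C) or lung homogenate in 0.9% saline (spun 400g 5 min), n = 3 mice, stored −80 °C. 27 μL matrix plus 5 μL of 1 mM prodrug in PBS pH 7.4, 37 °C; lung 5–20 min, plasma 40–240 min. Stopped with CH3CN, centrifuged, UPLC at 360 nm with Fmoc-glycine reference; remaining fraction from prodrug/parent AUC ratio.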"}, "[7]": {"assay": "Drug metabolism in C57BL/6 mouse lung extracts assessed as half life for isoliquiritigenin formation by UPLC analysis", "format": "ADME, tissue-based", "how_it_was_run": "as §2"}, "[8]": {"assay": "Solubility in pH 7.4 PBS at 3.83 mg in 100 ul solution sonicated for 5 mins followed by incubation at room temperature for 30 mins", "format": "physicochemical", "how_it_was_run": "as §1"}, "[9]": {"assay": "Solubility in pH 7.4 PBS sonicated for 5 mins followed by incubation at room temperature for 30 mins", "format": "physicochemical", "how_it_was_run": "as §1"}, "[10]": {"assay": "Stability in pH 7.4 PBS buffer at 37 degC incubated for 24 hrs by UPLC analysis", "format": "physicochemical", "details": "pH 7.4, 24 h"}, "Mus musculus [11]": {"system": "Mus musculus", "assay": "Reduction in CCL4 gene expression in lungs of C57BL/6 mouse infected with Influenza A virus (A/Puerto Rico/8/1934(H1N1)) at 10 mg/kg, ip starting on the same day as infection and continued daily until day 3 postinfection by real-time PCR analysis", "format": "functional", "design": "scale not given: the % may be the effect or the level left", "how_it_was_run": "(§3)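 Female C57BL/6 mice, 6–8 weeks old, infected intranasally with PR8 and given 10 mg/kg in saline by ip injection. On day 3 p.i., lungs were homogenized in Ribozol. 500 ng RNA was reverse-transcribed and run in SYBR green qPCR. Fold change versus uninfected mice was calculated by 2ΔΔCt with 18S normalization. Means ± SD from three experiments, 3–4 mice per group.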"}, "[12]": {"assay": "Solubility in pH 7.4 PBS at 3.83 mg in 200 ul solution sonicated for 5 mins followed by incubation at room temperature for 30 mins", "format": "physicochemical", "how_it_was_run": "as §1"}, "Mus musculus [13]": {"system": "Mus musculus", "assay": "Reduction in IL6 gene expression in lungs of C57BL/6 mouse infected with Influenza A virus (A/Puerto Rico/8/1934(H1N1)) at 10 mg/kg, ip starting on the same day as infection and continued daily until day 3 postinfection by real-time PCR analysis", "format": "functional", "design": "scale not given: the % may be the effect or the level left", "how_it_was_run": "as §3"}, "Influenza A virus": {"system": "Influenza A virus", "assay": "Antiviral activity against Influenza A virus (A/Puerto Rico/8/1934(H1N1)) infected in MDCK cells infected with supernatants from virus-infected human Calu3 cells treated with compound for 2 days assessed as reduction in viral replication by crystal violet staining based viral plaque assay", "format": "functional, organism-based", "details": "48 h"}, "[14]": {"assay": "Solubility in pH 7.4 PBS at 0.5 mg in 32 ul solution sonicated for 5 mins followed by incubation at room temperature for 30 mins", "format": "physicochemical", "how_it_was_run": "as §1"}, "[15]": {"assay": "Solubility in pH 7.4 PBS at 0.5 mg in 2 ul solution sonicated for 5 mins followed by incubation at room temperature for 30 mins", "format": "physicochemical", "how_it_was_run": "as §1"}, "[16]": {"assay": "Solubility in pH 7.4 PBS at 0.5 mg in 4 ul solution sonicated for 5 mins followed by incubation at room temperature for 30 mins", "format": "physicochemical", "how_it_was_run": "as §1"}, "[17]": {"assay": "Solubility in pH 7.4 PBS at 0.5 mg in 16 ul solution sonicated for 5 mins followed by incubation at room temperature for 30 mins", "format": "physicochemical", "how_it_was_run": "as §1"}, "[18]": {"assay": "Solubility in pH 7.4 PBS at 0.5 mg in 128 ul solution sonicated for 5 mins followed by incubation at room temperature for 30 mins", "format": "physicochemical", "how_it_was_run": "as §1"}, "[19]": {"assay": "Solubility in pH 7.4 PBS at 0.5 mg in 8 ul solution sonicated for 5 mins followed by incubation at room temperature for 30 mins", "format": "physicochemical", "how_it_was_run": "as §1"}, "[20]": {"assay": "Solubility in pH 7.4 PBS at 0.5 mg in 64 ul solution sonicated for 5 mins followed by incubation at room temperature for 30 mins", "format": "physicochemical", "how_it_was_run": "as §1"}, "[21]": {"details": "phosphate buffer solution, pH 7.4, read-out: Stability"}},
  "data": [
    {"smiles": "N.O=C(/C=C/c1ccc(OCOP(=O)(O)O)cc1)c1ccc(O)cc1O", "values": [
      {"measurement": "Stability", "setting": "[1]; buffer, pH 7.4, 384 h", "value": "Stable"},
      {"measurement": "solubility at 0.5 h", "setting": "[2]", "value": 25, "unit": "mM"},
      {"measurement": "Stability", "setting": "[3]; 384 h", "value": 6, "unit": "months"},
      {"measurement": "Stability", "setting": "[4]", "value": 2, "unit": "weeks"},
      {"measurement": "Stability", "setting": "[5]; buffer, pH 7.4, 384 h", "value": "Stable"},
      {"measurement": "t1/2", "setting": "[6]", "value": 100, "unit": "min"},
      {"measurement": "t1/2", "setting": "[7]", "value": 10.8, "unit": "min"},
      {"measurement": "solubility at 0.5 h", "setting": "[8]", "value": 100, "unit": "mM"},
      {"measurement": "solubility at 0.5 h", "setting": "[9]", "value": 25, "unit": "mM"},
      {"measurement": "Stability", "setting": "[10]", "value": "Stable"},
      {"measurement": "Activity", "setting": "Mus musculus [11]", "value": 62.5, "unit": "%"},
      {"measurement": "solubility at 0.5 h", "setting": "[12]", "value": 50, "unit": "mM"},
      {"measurement": "Activity", "setting": "Mus musculus [13]", "value": 80, "unit": "%"}
    ]},
    {"smiles": "O=C(/C=C/c1ccc(OCOP(=O)(O)O)cc1)c1ccc(O)cc1O", "values": [
      {"measurement": "remaining at 384 h", "setting": "[1]; [21]", "value": 80, "unit": "%"},
      {"measurement": "remaining at 384 h", "setting": "[3]; amorphous solid form, read-out: Stability", "value": 80, "unit": "%"},
      {"measurement": "remaining at 384 h", "setting": "[5]; [21]", "value": 60, "unit": "%"}
    ]},
    {"smiles": "O=C(/C=C/c1ccc(O)cc1)c1ccc(O)cc1O", "note": "[ISOLIQUIRITIGENIN]", "values": [
      {"measurement": "EC50", "setting": "Influenza A virus", "value": 24.7, "unit": "µM"},
      {"measurement": "solubility at 0.5 h", "setting": "[14]", "value": 62.5, "unit": "mM"},
      {"measurement": "solubility at 0.5 h", "setting": "[15]", "value": 1000, "unit": "mM"},
      {"measurement": "solubility at 0.5 h", "setting": "[16]", "value": 500, "unit": "mM"},
      {"measurement": "solubility at 0.5 h", "setting": "[17]", "value": 125, "unit": "mM"},
      {"measurement": "Stability", "setting": "[7]", "value": "Stable"},
      {"measurement": "solubility at 0.5 h", "setting": "[18]", "value": 15.3, "unit": "mM"},
      {"measurement": "solubility at 0.5 h", "setting": "[19]", "value": 250, "unit": "mM"},
      {"measurement": "solubility at 0.5 h", "setting": "[20]", "value": 31.2, "unit": "mM"},
      {"measurement": "solubility at 0.5 h", "setting": "[9]", "value": 0.0153, "unit": "mM"},
      {"measurement": "Stability", "setting": "[10]", "value": "Stable"}
    ]}
  ]
}
